IMP-1 inh-1: inhibitors of Pseudomonas aeruginosa IMP-1 metallo-beta-lactamase | 290,000 compounds, 0.45% hits | inhibition, % at 5.6 µM | AID 1556 | purified IMP-1, nitrocefin hydrolysis, epi-absorbance fluorescence;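 active = inhibition above the mean plus 3 SD of all compounds in the same screening run, cut at about 4.5% in these data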;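 note: 0% = IMP-1 with DMSO and 100% = DMSO wells lacking enzyme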
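Test system: recombinant IMP-1 enzyme, purified / Medium: HEPES buffer pH 7.1 with ZnSO4 and Brij 35 / Doses: single dose, 5.6 µM / Times: 25 °C, 15 min preincubation, 25 min reaction / Detection: Epi-absorbance via hydrolysed-nitrocefin quenching of white-plate fluorescence, 480/530 nm, EDTA stop / Evaluation: percent inhibition from optical density relative to buffer-blank wells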
VIM-2 inhibitor: blocks Pseudomonas aeruginosa VIM-2 metallo-beta-lactamase | purified VIM-2, nitrocefin hydrolysis, epi-absorbance fluorescence | inhibition, % at 5.6 µM | 290,000 compounds, 0.89% hits;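 active = inhibition above the mean of all tested compounds plus 3 SD, cutoff set per screening run, cut at about 7.5% in these data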;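 note: red hydrolysis product quenches plate fluorescence so inhibitors raise well fluorescence; 0% = enzyme with DMSO and 100% = DMSO without enzyme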
CTSL1 counter: counter-screen for PFM18AAP inhibitors: inhibitors of F. hepatica cathepsin L1. recombinant F. hepatica cathepsin L1, Z-Leu-Arg-MCA fluorescence. inhibition, % at 5.96 µM. 300,000 compounds, 0.49% hits;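 active = inhibition above the mean of all tested compounds plus 3 SD, set per screening campaign, cut at about 17% in these data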;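 note: 0% = plate median of test compound wells and 100% = 1 µM Z-Phe-Ala-diazomethylketone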
M18AAP inhibitor: blocks P. falciparum M18 aspartyl aminopeptidase; recombinant PfM18AAP, H-Glu-NHMec fluorogenic cleavage; inhibition, % at 7.35 µM; 290,000 compounds, 1.2% hits;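 active = inhibition above the campaign mean inhibition over all tested compounds plus 3 SD, cut at about 28% in these data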;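 note: 0% = plate median of test compound wells and 100% = 2 mM ZnCl2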
IMP-1 inh-2: blocks IMP-1 metallo-beta-lactamase in VIM-2 selectivity screen; inhibition, % at 5.6 µM; 1,300 tested, under 10 active; shares compounds with VIM-2 inhibitor; AID 1856; purified IMP-1, nitrocefin hydrolysis, epi-absorbance fluorescence; call rule not given here;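 note: 0% = enzyme with vehicle and 100% = vehicle without enzyme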
VIM-2 FRET inh: counter-screen for VIM-2 inhibitors: epi-absorbance artifacts via FRET | shares compounds with VIM-2 inhibitor | purified VIM-2, CCF2 FRET substrate hydrolysis | inhibition, % at 5.6 µM | 1,300 compounds, 23% hits;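 active = inhibition above the mean of all tested compounds plus 3 SD, cut at about 19% in these data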;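 note: 0% = VIM-2 plus DMSO and 100% = no enzyme wells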
TEM-1 counter: blocks E. coli TEM-1 beta-lactamase in VIM-2 selectivity screen | Purified TEM-1, nitrocefin hydrolysis, epi-absorbance fluorescence | inhibition, % at 5.6 µM | shares compounds with VIM-2 inhibitor | AID 1866 | 1,300 compounds, 3% hits;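 active = inhibition above that campaign's mean inhibition plus 3 SD, cut at about 0.46% in these data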;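 note: 0% = TEM-1 with DMSO and 100% = TEM-1 with 100 µM potassium clavulanate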
Target sequence (P62593 whole entry, looked up): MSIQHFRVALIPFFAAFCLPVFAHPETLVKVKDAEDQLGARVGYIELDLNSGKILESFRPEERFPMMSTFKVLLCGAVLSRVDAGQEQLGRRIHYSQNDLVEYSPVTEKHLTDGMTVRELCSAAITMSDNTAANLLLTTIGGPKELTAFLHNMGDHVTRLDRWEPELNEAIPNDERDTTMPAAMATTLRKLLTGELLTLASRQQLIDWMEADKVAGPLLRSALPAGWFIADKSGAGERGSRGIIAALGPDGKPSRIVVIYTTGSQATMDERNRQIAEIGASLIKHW
VIM-2 confirm 2: confirmation of P. aeruginosa VIM-2 metallo-beta-lactamase inhibitors; shares compounds with VIM-2 inhibitor; 1,300 compounds, 96% hits; AID 2187; purified VIM-2, nitrocefin hydrolysis, epi-absorbance; inhibition, % at 5.6 µM;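 active = inhibition of the VIM-2 beta-lactamase enzyme above about 11% from the earlier first-round screen, limit read from the data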;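 note: 0% = VIM-2 with DMSO and 100% = buffer wells without enzyme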
Starred values were filed as active, the others as inactive; nt = no result shown; ! = a repeat was not active. Hits are enriched below; roughly 2.7% of the tested compounds scored in any of these assays.

SMILES	IMP-1 inh-1	VIM-2 inhibitor	CTSL1 counter	M18AAP inhibitor	others
CN1C(C(=O)N2CCC3(CC2)OCCO3)=CC(c2ccc(F)cc2)=NS1(=O)=O	-2.0	-0.8	1.7	-5.6
COc1cc(CNCCc2c[nH]c3ccccc23)cc(OC)c1	0.3	-1.4	1.6	16.0
COc1cc2c(cc1OC)-c1c(OC)c(OC)c(OC)c3ccnc(c13)C2=O	-4.2	9.4*	1.4	9.6
O=C(O)c1ccccc1N=Nc1c(O)[nH]c(=O)[nH]c1=O	-3.5	-3.2	2.9	6.8
CCN(CC)P(=O)(NC(=O)C(Cl)(Cl)Cl)N(CC)CC.[Cl-].[Cl-].[Cl-].[Nd+3]	22.2*	-1.3	-1.4	4.9
CN1CCN(C(=O)COc2ccc3ccccc3c2)CC1	-0.6	0.5	-1.9	4.8
CNC(=O)Oc1cccc(-c2cn3cc(OC(=O)NC)ccc3n2)c1	-0.8	-1.5	-0.2	31.0*
CNC(=O)Oc1ccc(C(=O)N2c3ccccc3NC(=O)C2C)cc1 (configuration not stated)	-2.2	-2.2	-2.1	-1.7
O=C(c1ccc2c3c(cccc13)CC2)C1CCCN(CC2CC2)C1 (configuration not stated)	-0.3	-1.1	2.1	-4.3
COC(=O)C1=C(c2ccc(S(C)(=O)=O)cc2)C[C@@H]2CC[C@H]1N2C(=O)NCCCOC(C)C	nt	nt	-2.0	nt
C=C(C)CSc1nnc([C@@H](N)Cc2ccccc2)o1	-0.6	0.7	-3.0	3.5
Cc1ccc(NC(=O)[C@@H](NC(=O)N2C[C@H]3C[C@@H](C2)c2cccc(=O)n2C3)C(C)C)cc1	-2.5	-1.2	0.7	-12.2
C=CCn1c(O)c(/C(CC)=N/NC(=S)Nc2ccccc2)c(=O)[nH]c1=O	-1.8	8.9*	-2.1	-19.1
CN1CCC(N(C)c2nc(-c3ccc([N+](=O)[O-])cc3)nc3ccccc23)CC1	-2.0	9.9*	nt	-10.5
C/C=C(\C)C(=O)OC1C(C)=C2C(C1OC(=O)CCCCC)C(C)(OC(C)=O)CC(OC(=O)CCC)C1(O)C2OC(=O)C1(C)O (configuration not stated)	nt	nt	8.5	nt
O=C1NC(c2cccnc2)Nc2sc3c(c21)CCCC3 (configuration not stated)	0.8	0.4	5.7	31.2*
O=C(O)c1ccccc1-c1ccc(C=C2C(=O)N(c3ccccc3)C(=S)N(c3ccccc3)C2=O)o1	14.4*	1.4	0.7	7.5
Cn1cccc1CN1CCN(C(=O)COc2ccccc2)CC1	-3.8	0.6	-2.1	27.7
COc1ccc(-n2c(O)c(C(C)=NCCc3c[nH]c4ccccc34)c(=O)[nH]c2=O)cc1	-2.8	-5.0	-1.3	2.5
C=CCn1c(O)c(/C(C)=N/NC(=S)Nc2ccccc2)c(=O)[nH]c1=O	-0.2	3.5	0.6	-10.8
COc1ccc(CNCCc2c(C)[nH]c3ccc(OC(F)(F)F)cc23)c(OC)c1	-3.2	-2.4	-3.9	-3.7
CC(C)(C)n1cc(C(=O)c2ccccc2OCCCF)cn1	-0.8	10.7*	-1.4	-5.7
CNC(=O)Oc1ccc2c(c1)C(=O)c1ccccc1CO2	-1.9	-0.2	21.2*	10.2
Cn1ncnc2c(=O)n(C)c(=O)nc1-2	nt	nt	110.8*	nt
CC(C)(C)n1cc(C(=O)c2ccc3ccccc3c2O)cn1	-3.5	-3.4	6.1	-0.5
SMILES	IMP-1 inh-1	VIM-2 inhibitor	CTSL1 counter	M18AAP inhibitor	others
COc1cc2c(cc1O)[C@@H]1Cc3ccc(OC)c(O)c3CN1CC2	nt	nt	65.5*	nt
COc1ccc(OCC(=O)N2CCN(C/C=C/c3ccccc3)CC2)cc1	-3.7	-2.6	16.7*	-1.0
CCOC(=O)C1=CC(=C2C(=O)N(CC)C(=S)N(CC)C2=O)c2ccccc2O1	6.2*	-1.7	0.8	0.4
Cc1cccc(-n2c(O)c(/C=C/C=Nc3ccccc3)c(=O)[nH]c2=O)c1	3.1	1.1	3.9	0.6
CC(=O)OC1(c2ccccc2)CC(C(C)(C)C)CN(C(C)(C)C)C1 (configuration not stated)	-3.1	-3.7	34.9*	0.4
Cc1ccccc1-n1c(O)c(/C=N/c2nccs2)c(=O)[nH]c1=O	1.0	-1.0	17.1*!	-4.0
S=P(Nn1cnnc1)(c1ccc(Br)cc1)c1ccc(Br)cc1	-2.2	-0.9	1.9	29.2*
Cc1nnc2n1-c1ccc(Cl)cc1C(c1ccccc1)=NC2	-1.4	-2.2	nt	-2.4
O=C(NC1(C(F)(F)F)Oc2ccc(Cl)cc2O1)N1CCC2(CC1)OCCO2 (configuration not stated)	-4.2	-1.9	-3.8	97.6*
Cn1c(O)c(/C=C/C=Nc2ccccc2)c(=O)n(C)c1=S	6.1*	4.7	-4.0	-1.7
COc1ccc(OC)c(CN2CCN(C(=O)Cc3ccccc3)CC2)c1	-0.8	0.3	-3.8	-12.3
O=c1[nH]c(O)c(N=Nc2cc(C(F)(F)F)ccc2Cl)c(=O)[nH]1	0.3	11.4*	4.3	-20.4
Cc1ccccc1N1C(=O)NC(=O)/C(=C\c2cc(Br)c(N3CCOCC3)o2)C1=O	1.9	-0.2	7.2	41.2*
Cn1nc(-c2ccc(OCC(=O)N3CCN(Cc4ccccc4)CC3)cc2)c2ccccc2c1=O	-1.3	13.1*	1.0	0.7	IMP-1 inh-2=-2.5;VIM-2 FRET inh=4.9;TEM-1 counter=-4.5;VIM-2 confirm 2=28.0*
COc1cc(CC2(CCc3ccncc3)C(=O)NC(=O)NC2=O)cc(OC)c1OC	-3.1	-1.1	-0.6	-5.0
O=C(c1ccc(Cl)cc1)C1CCCN(Cc2ccc3ncccc3c2)C1 (configuration not stated)	-4.5	-2.4	2.9	-4.3
CCN1C(=O)C(=Cc2cc(C)n(C3CC3)c2C)C(=O)N(CC)C1=S	11.6*	0.1	-3.2	1.9
Cc1ccccc1N1C(=O)NC(=O)/C(=C/c2ccc(N3CCOCC3)o2)C1=O	-3.1	-3.1	11.4	10.2
Cc1cccc(N=Cc2c(O)n(-c3ccccc3C)c(=O)[nH]c2=O)c1	-2.6	-0.6	-2.0	2.7
CN(C)C(=O)CSc1nnc([C@@H](N)Cc2ccccc2)o1	-3.0	-5.6	32.6*	-2.6
Cc1cc2c(C(C)C)c(O)c(O)c(C=O)c2c(O)c1-c1c(C)cc2c(C(C)C)c(O)c(O)c(C=O)c2c1O	13.9*!	10.4*	nt	31.8*
COc1cc(OC)c(C=O)c(OC(=O)N(C)C)c1	-2.4	-2.2	27.6*	0.5
O=[N+]([O-])NC1=NCCN1Cc1ccc(Cl)nc1	-1.4	0.8	-6.5	-8.2
CCCCCc1nc2c(c(=O)c3ccccc3n2C)c(=O)n1C1CCCCCC1	-3.1	-5.9	3.9	-4.3
CN1CCN(C(=O)COc2ccc(-c3nc4ccccc4s3)cc2)CC1	-0.1	7.8*	-0.1	-4.0
